Data: ChEMBL document CHEMBL3860025, “Antiproliferative and Anti-inflammatory Withanolides from Physalis angulata” (J Nat Prod, 2016)

How the values were obtained:
[1] = Antiproliferative activity against human A498 cells assessed as inhibition of cell viability after 48 hrs by MTT reduction assay; assay type: functional, cell-based; conditions: A498, 48 h
How it was run: (§1)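 Cells grown in RPMI-1640 or EMEM with 10% FBS at 37 °C under 5% CO2. Seeded at 1 × 10^4 cells/well for 12 h, then exposed to a range of compound concentrations for 48 h. Viability read by MTT reduction. 5-Fluorouracil was the positive control. Each assay was repeated three times, and IC50 reported as mean ± SD.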

[2] = Antiproliferative activity against human C4-2B cells assessed as inhibition of cell viability after 48 hrs by MTT reduction assay; assay type: functional, cell-based; conditions: LNCaP C4-2B; how it was run: as §1
[3] = Antiinflammatory activity in mouse RAW264.7 cells assessed as inhibition of LPS-induced nitric oxide production after 24 hrs by Griess assay; assay type: functional, cell-based; conditions: RAW264.7, 24 h
How it was run: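 RAW 264.7 macrophages seeded at 1 × 10^6 cells/well, then incubated 24 h at 37 °C with LPS (1 μg/mL), with or without test compounds. NO measured by Griess reagent (0.1% N-(1-naphthyl)ethylenediamine plus 1% sulfanilamide in 5% H3PO4), absorbance at 540 nm. NO concentration and inhibition rate calculated from a standard curve. Hydrocortisone served as positive control.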

[4] = Antiproliferative activity against human ACHN cells assessed as inhibition of cell viability after 48 hrs by MTT reduction assay; assay type: functional, cell-based; how it was run: as §1
[5] = Antiproliferative activity against human 786-0 cells assessed as inhibition of cell viability after 48 hrs by MTT reduction assay; assay type: functional, cell-based; conditions: 786-0, 48 h; how it was run: as §1
[6] = Antiproliferative activity against human A375-S2 cells assessed as inhibition of cell viability after 48 hrs by MTT reduction assay; assay type: functional, cell-based; conditions: A375-S2, 48 h; how it was run: as §1
[7] = Antiproliferative activity against human 22Rv1 cells assessed as inhibition of cell viability after 48 hrs by MTT reduction assay; assay type: functional, cell-based, CWR22R; conditions: 22Rv1, 48 h; how it was run: as §1

Row | SMILES | IC50 [1] | IC50 [2] | IC50 [3] | IC50 [4] | IC50 [5] | IC50 [6] | IC50 [7]
1 | CC(=O)O[C@H]1C=C([C@H](C)[C@H]2CC(C)=C(C)C(=O)O2)[C@@]2(C)CC[C@H]3[C@@H](C[C@@H](O)[C@@]4(O)CC=CC(=O)[C@]34C)[C@]12O | > 10 µM | > 10 µM | 64.1 µM | > 10 µM | > 10 µM | > 10 µM | > 10 µM
2 | CC1=C(C)C(=O)O[C@@H]([C@](C)(O)[C@H]2C[C@H](O)[C@H]3[C@@H]4C[C@@H](O)[C@@]5(O)CC=CC(=O)[C@]5(C)[C@H]4CC[C@@]32C)C1 | > 10 µM | > 10 µM | 71.7 µM | > 10 µM | > 10 µM | > 10 µM | > 10 µM
3 | CO[C@]12CC=CC(=O)[C@]1(C)[C@H]1CC[C@]3(C)C([C@H](C)[C@H]4CC(C)=C(C)C(=O)O4)=C[C@H](OC(C)=O)[C@]3(O)[C@@H]1C[C@H]2O | > 10 µM | > 10 µM | 44.6 µM | > 10 µM | > 10 µM | > 10 µM | > 10 µM
4 | CC(=O)O[C@H]1C[C@@](O)([C@H](C)[C@H]2CC(C)=C(C)C(=O)O2)[C@@]2(C)CC[C@H]3[C@@H](C[C@H]4O[C@]45CC=CC(=O)[C@]35C)[C@@]12O | 0.53 µM | 0.27 µM | 3.42 µM | 0.4 µM | 0.52 µM | 3.85 µM | 2.38 µM
5 | CC(=O)O[C@H]1C=C([C@H](C)[C@H]2CC(C)=C(C)C(=O)O2)[C@@]2(C)CC[C@H]3[C@@H](C[C@@H](O)[C@@]4(O)C[C@@H](O)CC(=O)[C@]34C)[C@@]12O | > 10 µM | > 10 µM | > 100 µM | > 10 µM | > 10 µM | > 10 µM | > 10 µM
6 | CC1=C(CO)C[C@H]([C@]2(C)OC(=O)[C@]34[C@H](O)C[C@H]5[C@@H](CC=C6CC=CC(=O)[C@@]65C)[C@]3(O)[C@H](O)C[C@H]24)OC1=O | > 10 µM | > 10 µM | 17.5 µM | > 10 µM | > 10 µM | > 10 µM | > 10 µM
7 | CC1=C(C)C(=O)O[C@@H]([C@@H](C)C2=C[C@@H](O)[C@]3(O)[C@@H]4C[C@@H](O)[C@@]5(O)CC=CC(=O)[C@]5(C)[C@H]4CC[C@]23C)C1 | > 10 µM | > 10 µM | 38.2 µM | > 10 µM | > 10 µM | > 10 µM | > 10 µM
8 | O=c1[nH]cc(F)c(=O)[nH]1 [FLUOROURACIL] | 8.83 µM | 5.64 µM | – | 2.73 µM | > 10 µM | 1.91 µM | 3.83 µM
9 | CO[C@]12CC=CC(=O)[C@]1(C)[C@H]1CC[C@@]3(C)[C@](O)([C@@H](OC(C)=O)C[C@@]3(O)[C@H](C)[C@H]3CC(C)=C(C)C(=O)O3)[C@@H]1C[C@H]2O | > 10 µM | > 10 µM | 3.53 µM | > 10 µM | > 10 µM | > 10 µM | > 10 µM
10 | CC(=O)O[C@H]1C=C([C@H](C)[C@H]2CC(C)=C(C)C(=O)O2)[C@@]2(C)CC[C@H]3[C@@H](C[C@@H](O)[C@@]4(Cl)CC=CC(=O)[C@]34C)[C@]12O | 0.42 µM | 0.51 µM | 3.38 µM | 4.8 µM | 0.42 µM | 3.37 µM | 0.48 µM
11 | CO[C@@H]1CC(=O)[C@]2(C)[C@H]3CC[C@@]4(C)[C@@](O)([C@@H]3C[C@H]3O[C@]32C1)[C@@H](OC(C)=O)[C@@H]1O[C@@]14[C@H](C)[C@H]1CC(C)=C(C)C(=O)O1 | > 10 µM | 2.12 µM | 3.51 µM | > 10 µM | 2.2 µM | > 10 µM | 1.17 µM
